This note sets out measurements from ChEMBL document CHEMBL2424622, “Development of amino-pyrimidine inhibitors of c-Jun N-terminal kinase (JNK): kinase profiling guided optimization of a 1,2,3-benzotriazole lead” (Bioorg Med Chem Lett, 2013).

Assay [1] concerns the target Fibroblast growth factor receptor 2 (Homo sapiens) (UniProt P21802). Description: Competitive binding affinity to FGFR2 (unknown origin) at 10 uM in presence of ATP relative to control. The gist of the method: (§1)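 In vitro ATP-site competition binding assay, part of profiling against a diverse panel of 128 kinases. Each compound was tested at a single concentration of 10 µM. Kinome selectivity was summarized as S15 selectivity scores.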

Assay [2] addresses T1, Myotonin-protein kinase (Homo sapiens) (UniProt Q09013).
T1 sequence (whole entry): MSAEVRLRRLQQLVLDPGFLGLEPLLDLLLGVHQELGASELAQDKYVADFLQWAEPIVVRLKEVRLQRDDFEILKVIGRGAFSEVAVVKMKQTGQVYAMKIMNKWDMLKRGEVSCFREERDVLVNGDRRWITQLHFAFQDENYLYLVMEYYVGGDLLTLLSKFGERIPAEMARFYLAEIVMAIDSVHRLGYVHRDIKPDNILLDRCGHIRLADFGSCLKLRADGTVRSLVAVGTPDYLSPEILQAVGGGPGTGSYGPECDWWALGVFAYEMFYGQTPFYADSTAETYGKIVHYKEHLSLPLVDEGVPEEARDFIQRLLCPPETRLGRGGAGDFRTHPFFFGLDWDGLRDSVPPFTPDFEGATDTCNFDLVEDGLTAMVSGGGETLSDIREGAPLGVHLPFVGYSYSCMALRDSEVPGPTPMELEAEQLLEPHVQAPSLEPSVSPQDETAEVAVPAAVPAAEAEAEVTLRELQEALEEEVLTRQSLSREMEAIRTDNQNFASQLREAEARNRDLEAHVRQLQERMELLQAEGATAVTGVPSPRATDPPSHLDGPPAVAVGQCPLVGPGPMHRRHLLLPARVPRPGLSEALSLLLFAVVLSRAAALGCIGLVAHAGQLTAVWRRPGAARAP
Description: Competitive binding affinity to DMPK (unknown origin) at 10 uM in presence of ATP relative to control.

Assay [3] has as its target Tyrosine-protein kinase ABL1 (Homo sapiens) (UniProt P00519). Kind of assay: Competitive binding affinity to ABL1 (unknown origin) at 10 uM in presence of ATP relative to control.
Assay [4] deals with Proto-oncogene tyrosine-protein kinase ROS (Homo sapiens) (UniProt P08922). Kind of assay: Competitive binding affinity to ROS1 (unknown origin) at 10 uM in presence of ATP relative to control. The gist of the method: (§2)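 In vitro ATP-site competition binding assay across a diverse panel of 128 kinases, with compound tested at a single concentration. Kinase selectivity scores (S15) were calculated from the panel profiles.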

Assay [5] addresses Cyclin-dependent kinase 16 (Homo sapiens) (UniProt Q00536). Kind of assay: Competitive binding affinity to PCTK1 (unknown origin) at 10 uM in presence of ATP relative to control. In a few lines: as §2
The target of assay [6] is RAC-alpha serine/threonine-protein kinase (Homo sapiens) (UniProt P31749). Kind of assay: Competitive binding affinity to AKT1 (unknown origin) at 10 uM in presence of ATP relative to control.
RAC-alpha serine/threonine-protein kinase (Homo sapiens), sequence (P31749 whole entry): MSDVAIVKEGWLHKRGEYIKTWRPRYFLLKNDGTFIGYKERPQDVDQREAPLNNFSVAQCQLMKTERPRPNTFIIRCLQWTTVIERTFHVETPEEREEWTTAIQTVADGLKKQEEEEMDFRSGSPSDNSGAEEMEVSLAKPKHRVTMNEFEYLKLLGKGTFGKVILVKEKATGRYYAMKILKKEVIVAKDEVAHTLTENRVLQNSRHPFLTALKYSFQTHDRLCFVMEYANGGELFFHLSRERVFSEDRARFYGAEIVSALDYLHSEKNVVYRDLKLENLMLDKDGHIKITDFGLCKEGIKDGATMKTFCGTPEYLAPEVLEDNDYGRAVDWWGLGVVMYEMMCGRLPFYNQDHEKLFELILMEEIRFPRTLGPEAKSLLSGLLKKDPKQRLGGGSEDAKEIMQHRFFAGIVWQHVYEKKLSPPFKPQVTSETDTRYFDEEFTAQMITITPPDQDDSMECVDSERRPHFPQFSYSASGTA
The target of assay [7] is Proto-oncogene tyrosine-protein kinase Src (Homo sapiens) (UniProt P12931). Kind of assay: Competitive binding affinity to SRC (unknown origin) at 10 uM in presence of ATP relative to control. In a few lines: as §2
Proto-oncogene tyrosine-protein kinase Src (Homo sapiens), sequence (P12931 2-536 limits assumed): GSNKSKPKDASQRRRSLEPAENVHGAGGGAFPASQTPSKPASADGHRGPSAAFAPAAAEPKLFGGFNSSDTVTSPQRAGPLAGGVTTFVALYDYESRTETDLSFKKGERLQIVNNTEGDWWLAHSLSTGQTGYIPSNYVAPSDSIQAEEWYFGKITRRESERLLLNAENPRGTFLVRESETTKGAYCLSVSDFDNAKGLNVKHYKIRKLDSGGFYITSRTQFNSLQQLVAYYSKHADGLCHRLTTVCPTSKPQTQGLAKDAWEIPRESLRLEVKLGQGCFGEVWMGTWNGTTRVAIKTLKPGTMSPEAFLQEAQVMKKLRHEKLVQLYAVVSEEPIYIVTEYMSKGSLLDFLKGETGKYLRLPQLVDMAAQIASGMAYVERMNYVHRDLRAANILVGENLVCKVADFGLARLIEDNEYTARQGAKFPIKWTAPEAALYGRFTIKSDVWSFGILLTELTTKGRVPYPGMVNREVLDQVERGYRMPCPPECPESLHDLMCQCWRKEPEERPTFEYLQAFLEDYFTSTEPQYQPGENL
For assay [8], the target named is T2, Ephrin type-A receptor 3 (Homo sapiens) (UniProt P29320).
T2 sequence (whole entry): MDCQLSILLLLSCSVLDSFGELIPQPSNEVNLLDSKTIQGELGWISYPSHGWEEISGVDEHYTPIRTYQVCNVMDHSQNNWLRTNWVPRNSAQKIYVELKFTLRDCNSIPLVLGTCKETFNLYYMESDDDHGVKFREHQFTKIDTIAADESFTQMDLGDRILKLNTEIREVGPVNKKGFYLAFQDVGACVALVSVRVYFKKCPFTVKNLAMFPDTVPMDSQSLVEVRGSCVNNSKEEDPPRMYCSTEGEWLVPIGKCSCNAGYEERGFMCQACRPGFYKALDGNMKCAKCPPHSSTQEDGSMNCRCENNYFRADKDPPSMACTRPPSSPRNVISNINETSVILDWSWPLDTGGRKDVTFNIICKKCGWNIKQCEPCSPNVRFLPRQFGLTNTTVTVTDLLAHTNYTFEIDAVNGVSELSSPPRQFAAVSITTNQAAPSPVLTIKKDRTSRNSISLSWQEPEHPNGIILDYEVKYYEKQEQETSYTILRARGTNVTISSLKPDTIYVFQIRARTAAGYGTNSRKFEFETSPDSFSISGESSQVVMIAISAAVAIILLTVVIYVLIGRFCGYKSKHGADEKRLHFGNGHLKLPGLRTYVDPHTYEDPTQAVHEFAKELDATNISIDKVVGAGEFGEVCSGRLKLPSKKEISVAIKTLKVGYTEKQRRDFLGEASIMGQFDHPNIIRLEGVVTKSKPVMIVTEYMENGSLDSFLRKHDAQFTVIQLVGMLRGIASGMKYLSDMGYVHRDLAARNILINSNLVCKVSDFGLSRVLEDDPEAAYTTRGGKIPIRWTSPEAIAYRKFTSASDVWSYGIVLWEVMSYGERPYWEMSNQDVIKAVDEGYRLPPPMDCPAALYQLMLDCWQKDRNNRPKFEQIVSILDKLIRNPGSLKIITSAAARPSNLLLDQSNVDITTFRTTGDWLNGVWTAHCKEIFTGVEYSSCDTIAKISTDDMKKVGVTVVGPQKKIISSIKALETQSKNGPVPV
Kind of assay: Competitive binding affinity to EPHA3 (unknown origin) at 10 uM in presence of ATP relative to control. The gist of the method:
as §1

Assay [9] addresses Receptor-interacting serine/threonine-protein kinase 2 (Homo sapiens) (UniProt O43353). Kind of assay: Competitive binding affinity to RIPK2 (unknown origin) at 10 uM in presence of ATP relative to control. In a few lines:
as §2

Assay [10] deals with T3, Serine/threonine-protein kinase Nek2 (Homo sapiens) (UniProt P51955).
T3 sequence (whole entry): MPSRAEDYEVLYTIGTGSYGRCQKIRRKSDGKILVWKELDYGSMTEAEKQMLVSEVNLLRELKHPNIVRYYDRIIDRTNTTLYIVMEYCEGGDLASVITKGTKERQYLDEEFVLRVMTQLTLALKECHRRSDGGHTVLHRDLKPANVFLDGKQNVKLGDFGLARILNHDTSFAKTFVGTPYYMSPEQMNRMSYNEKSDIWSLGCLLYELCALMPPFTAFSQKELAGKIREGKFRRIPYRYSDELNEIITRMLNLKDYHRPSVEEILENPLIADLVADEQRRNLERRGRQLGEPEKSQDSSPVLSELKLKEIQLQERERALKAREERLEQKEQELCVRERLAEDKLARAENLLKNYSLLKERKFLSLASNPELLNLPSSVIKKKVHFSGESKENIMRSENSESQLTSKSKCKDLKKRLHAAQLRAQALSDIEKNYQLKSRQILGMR
Kind of assay: Competitive binding affinity to NEK2 (unknown origin) at 10 uM in presence of ATP relative to control. In a few lines: as §2

The target in assay [11] is Mitogen-activated protein kinase 14 (Homo sapiens, UniProt Q16539). Kind of assay: Competitive binding affinity to p38-alpha (unknown origin) at 10 uM in presence of ATP relative to control. In a few lines: as §2
Mitogen-activated protein kinase 14, sequence (Q16539 whole entry): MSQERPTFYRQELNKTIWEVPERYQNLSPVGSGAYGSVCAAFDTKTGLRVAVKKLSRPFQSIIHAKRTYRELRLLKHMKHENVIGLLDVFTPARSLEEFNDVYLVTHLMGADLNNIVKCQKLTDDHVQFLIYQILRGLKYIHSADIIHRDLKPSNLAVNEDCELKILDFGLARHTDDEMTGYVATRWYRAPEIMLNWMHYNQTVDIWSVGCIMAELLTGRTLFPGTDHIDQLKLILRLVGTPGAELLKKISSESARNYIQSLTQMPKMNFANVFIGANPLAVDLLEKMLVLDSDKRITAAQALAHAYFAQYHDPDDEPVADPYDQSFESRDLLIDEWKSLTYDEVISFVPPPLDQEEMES

SMILES strings stand for the structures.

Fibroblast growth factor receptor 2 (Homo sapiens), sequence (P21802 22-821 limits assumed): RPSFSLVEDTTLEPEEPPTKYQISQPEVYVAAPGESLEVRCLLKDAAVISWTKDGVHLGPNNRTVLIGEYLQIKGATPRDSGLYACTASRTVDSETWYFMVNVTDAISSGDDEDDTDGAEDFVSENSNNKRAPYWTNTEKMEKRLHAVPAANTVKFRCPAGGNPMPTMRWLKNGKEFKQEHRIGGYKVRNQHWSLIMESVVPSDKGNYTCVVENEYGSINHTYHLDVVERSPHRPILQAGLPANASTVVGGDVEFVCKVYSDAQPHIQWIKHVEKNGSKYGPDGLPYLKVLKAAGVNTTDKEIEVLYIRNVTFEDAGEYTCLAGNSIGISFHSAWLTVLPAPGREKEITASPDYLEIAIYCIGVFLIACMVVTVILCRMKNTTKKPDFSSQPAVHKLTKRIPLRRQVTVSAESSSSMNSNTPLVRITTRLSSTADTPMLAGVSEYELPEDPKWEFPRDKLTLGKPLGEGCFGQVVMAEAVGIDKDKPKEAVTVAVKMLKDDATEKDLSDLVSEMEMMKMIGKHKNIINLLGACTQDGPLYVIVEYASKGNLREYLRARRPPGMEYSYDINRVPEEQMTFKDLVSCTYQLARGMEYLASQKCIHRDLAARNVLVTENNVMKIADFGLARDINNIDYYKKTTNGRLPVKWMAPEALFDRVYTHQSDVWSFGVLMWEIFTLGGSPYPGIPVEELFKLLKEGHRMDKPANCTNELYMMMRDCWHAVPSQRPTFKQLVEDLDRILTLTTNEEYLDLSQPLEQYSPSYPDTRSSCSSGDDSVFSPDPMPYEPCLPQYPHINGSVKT
Cyclin-dependent kinase 16 (Homo sapiens), sequence (Q00536 whole entry): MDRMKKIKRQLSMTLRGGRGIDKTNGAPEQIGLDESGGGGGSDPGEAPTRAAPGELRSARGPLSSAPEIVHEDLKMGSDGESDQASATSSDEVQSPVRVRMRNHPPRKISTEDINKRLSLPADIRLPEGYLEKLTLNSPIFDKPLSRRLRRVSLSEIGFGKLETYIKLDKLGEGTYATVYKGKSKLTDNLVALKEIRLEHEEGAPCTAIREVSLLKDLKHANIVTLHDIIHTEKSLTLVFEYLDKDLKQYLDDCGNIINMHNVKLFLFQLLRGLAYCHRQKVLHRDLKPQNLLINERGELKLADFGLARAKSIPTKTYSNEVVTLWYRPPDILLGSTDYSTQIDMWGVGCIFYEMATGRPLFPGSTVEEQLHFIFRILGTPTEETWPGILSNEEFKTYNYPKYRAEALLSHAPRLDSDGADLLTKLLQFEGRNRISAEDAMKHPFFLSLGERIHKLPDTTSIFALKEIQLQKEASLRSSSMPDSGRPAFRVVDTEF
Tyrosine-protein kinase ABL1 (Homo sapiens), sequence (P00519 whole entry): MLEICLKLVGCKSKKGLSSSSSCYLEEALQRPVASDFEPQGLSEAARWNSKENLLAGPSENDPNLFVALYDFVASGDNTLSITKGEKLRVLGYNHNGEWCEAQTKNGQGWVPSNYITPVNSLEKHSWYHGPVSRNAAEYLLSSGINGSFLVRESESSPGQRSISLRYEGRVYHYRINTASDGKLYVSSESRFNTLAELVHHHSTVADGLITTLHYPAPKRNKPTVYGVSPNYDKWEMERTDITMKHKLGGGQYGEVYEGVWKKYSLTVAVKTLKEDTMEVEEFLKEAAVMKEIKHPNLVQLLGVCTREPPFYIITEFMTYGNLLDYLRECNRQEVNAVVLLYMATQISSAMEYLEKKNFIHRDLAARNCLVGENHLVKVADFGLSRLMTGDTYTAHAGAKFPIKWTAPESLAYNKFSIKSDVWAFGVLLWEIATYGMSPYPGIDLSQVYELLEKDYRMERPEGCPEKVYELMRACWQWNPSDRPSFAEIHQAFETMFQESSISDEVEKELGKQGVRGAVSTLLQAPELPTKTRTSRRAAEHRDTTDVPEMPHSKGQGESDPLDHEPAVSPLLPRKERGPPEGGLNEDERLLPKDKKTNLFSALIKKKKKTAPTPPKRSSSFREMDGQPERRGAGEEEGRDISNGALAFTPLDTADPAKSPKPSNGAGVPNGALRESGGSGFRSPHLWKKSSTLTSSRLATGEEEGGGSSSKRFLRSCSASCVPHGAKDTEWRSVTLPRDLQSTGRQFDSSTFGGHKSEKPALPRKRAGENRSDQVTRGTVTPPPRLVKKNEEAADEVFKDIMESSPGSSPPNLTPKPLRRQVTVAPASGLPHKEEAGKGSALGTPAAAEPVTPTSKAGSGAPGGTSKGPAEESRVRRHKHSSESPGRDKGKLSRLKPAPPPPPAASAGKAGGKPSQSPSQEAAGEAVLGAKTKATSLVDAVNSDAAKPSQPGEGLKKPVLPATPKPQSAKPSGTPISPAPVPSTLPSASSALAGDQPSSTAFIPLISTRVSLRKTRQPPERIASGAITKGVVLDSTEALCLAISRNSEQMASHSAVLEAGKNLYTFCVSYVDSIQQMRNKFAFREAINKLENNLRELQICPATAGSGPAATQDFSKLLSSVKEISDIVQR
Receptor-interacting serine/threonine-protein kinase 2 (Homo sapiens), sequence (O43353 whole entry): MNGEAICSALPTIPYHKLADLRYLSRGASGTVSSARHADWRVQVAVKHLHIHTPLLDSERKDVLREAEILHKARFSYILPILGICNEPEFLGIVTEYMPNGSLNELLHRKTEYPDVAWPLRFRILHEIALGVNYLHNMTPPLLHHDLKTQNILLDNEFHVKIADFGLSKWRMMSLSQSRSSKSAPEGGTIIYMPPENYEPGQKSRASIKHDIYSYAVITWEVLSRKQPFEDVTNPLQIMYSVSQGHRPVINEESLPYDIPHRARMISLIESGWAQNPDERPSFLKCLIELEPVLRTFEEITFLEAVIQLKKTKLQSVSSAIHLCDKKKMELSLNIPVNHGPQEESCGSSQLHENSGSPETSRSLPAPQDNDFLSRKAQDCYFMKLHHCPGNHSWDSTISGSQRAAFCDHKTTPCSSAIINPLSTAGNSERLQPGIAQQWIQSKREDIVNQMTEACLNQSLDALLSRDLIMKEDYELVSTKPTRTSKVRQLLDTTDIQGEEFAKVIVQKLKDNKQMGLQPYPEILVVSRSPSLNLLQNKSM

Consider `O=C([C@H]1CC[C@H](Nc2nccc(-n3nnc4ccccc43)n2)CC1)N1CCOCC1`, for which the inhibition – broadly, the drop in the measured response relative to a control, in per cent – in [1] is less than 50%; in assay [2] it was less than 50%; in assay [3], 92%; in assay [4] it was less than 50%; in assay [5], 91%; in [6] it was less than 50%. In addition, the inhibition in assay [7], in assay [8], in assay [9], in [10] and in assay [11] was less than 50% each time.

Turning to `CS(=O)(=O)CCCOc1cccc2c1ccn2-c1ccnc(N[C@H]2CC[C@H](C(=O)N3CCC(O)CC3)CC2)n1`, the inhibition in assay [11] was greater than 85%.

In the case of `O[C@H]1CC[C@H](Nc2nccc(-n3ccc4ccccc43)n2)CC1`, the inhibition in assay [1] is less than 50%; in assay [2] it was less than 50%; in assay [3], less than 50%; in assay [4], less than 50%; in assay [5], 99%; in assay [6], less than 50%. In addition, the inhibition in assay [7], in [8], in assay [9], in assay [10] and in [11] was less than 50% in each case.

Consider `O[C@H]1CC[C@H](Nc2nccc(-n3ncc4ccccc43)n2)CC1`, for which the inhibition in assay [1] is less than 50%; in assay [2] it was less than 50%; in [3], less than 50%; in assay [4], less than 50%; in assay [5], 99%; in assay [6] it was less than 50%. Also, the inhibition in [7], in assay [8], in assay [9], in [10] and in assay [11] was less than 50% throughout.

In the case of `O[C@H]1CC[C@H](Nc2nccc(-c3n[nH]c4ccccc34)n2)CC1`, the inhibition in assay [1] is less than 50%; in [2], 80%; in assay [3] it was less than 50%; in [4], less than 50%; in assay [5] it was 100%; in [6], less than 50%. Besides, the inhibition is 78% in assay [7]; 93% in [8]; less than 50% in [9]; less than 50% in assay [10]; less than 50% in assay [11].

Turning to `N[C@H]1CC[C@H](Nc2nccc(-n3nnc4ccccc43)n2)CC1`, the inhibition is less than 50% in assay [1]; less than 50% in assay [2]; less than 50% in assay [3]; less than 50% in assay [4]; 100% in assay [5]; less than 50% in assay [6]. Also, the inhibition was less than 50% in [7]; 82% in [8]; less than 50% in [9]; less than 50% in assay [10]; less than 50% in assay [11].

For `O[C@H]1CC[C@H](Nc2nccc(-n3nnc4ccccc43)n2)CC1`, the inhibition is less than 50% in [1]; less than 50% in assay [2]; less than 50% in [3]; less than 50% in [4]; 100% in assay [5]; less than 50% in [6]. Also, the inhibition in assay [7] was less than 50%; in [8], less than 50%; in assay [9], 66%; in [10], less than 50%; in assay [11], less than 50%.
